Sampled rows, rich in hits. Any-hit rate of the full collection: about 3.1%.
KCNQ1 inh: inhibitors of human KCNQ1 potassium channel; P51787; CHO-K1 KCNQ1, FluxOR thallium flux fluorescence; active compounds read high; B-score at 10 µM; 310,000 compounds, 1.3% hits; AID 2642;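 active means compounds whose thallium flux B-score, printed positive for inhibition, exceeds three library SD while starting fluorescence stays within three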;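 further: channel opened by potassium depolarization with thallium stimulus after 20 min compound exposure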
hERG rescue: compounds protecting human hERG from proarrhythmic drug block; Q12809; CHO-hERG, FluxOR thallium flux, dofetilide IC70 present; activation (rescue from dofetilide block), less the hit threshold, % at 10 µM; 310,000 compounds, 0.51% hits; AID 1511;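 active means activation above the mean of controls blocked by dofetilide plus 5 SD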;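 further: thallium influx through hERG after potassium depolarization seen as dye fluorescence rise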
KCNK3 block: human KCNK3 channel inhibition, primary screen | CHO-KCNK3 thallium flux, FluxOR fluorescence; active compounds read low | AID 602410 | B-score at 10 µM | O14649 | 340,000 compounds, 0.84% hits;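 active means B-score under library mean minus 4 SD, starting fluorescence ratio at most library mean plus 5 SD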;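 further: more negative B-score means stronger inhibition of thallium flux through KCNK3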
Target sequence (O14649 whole entry, looked up): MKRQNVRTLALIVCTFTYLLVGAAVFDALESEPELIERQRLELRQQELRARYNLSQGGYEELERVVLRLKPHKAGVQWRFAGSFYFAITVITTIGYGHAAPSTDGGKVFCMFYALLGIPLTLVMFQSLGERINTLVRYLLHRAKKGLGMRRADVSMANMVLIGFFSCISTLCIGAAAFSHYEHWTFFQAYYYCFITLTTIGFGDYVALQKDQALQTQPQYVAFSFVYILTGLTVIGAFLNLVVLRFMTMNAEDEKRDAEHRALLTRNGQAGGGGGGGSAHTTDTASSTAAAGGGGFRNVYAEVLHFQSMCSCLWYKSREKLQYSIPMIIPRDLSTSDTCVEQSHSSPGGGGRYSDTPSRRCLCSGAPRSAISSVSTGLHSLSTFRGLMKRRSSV
KCNQ1 pot: potentiates or activates the human KCNQ1 potassium channel. P51787. CHO-K1 KCNQ1, thallium flux FluxOR fluorescence; active compounds read high. B-score at 10 µM. 310,000 compounds, 0.35% hits;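 active means fluorescence ratio B-score, a plate-corrected score, at least three library SD, with initial intensity B-score within 5 SD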
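assay system = KCNQ1-transfected CHO-K1 cells | medium = assay buffer with matched DMSO | probe or stimulus = depolarizing K+/Tl+ stimulus, K2SO4 and Tl2SO4 each 12.5 mM in 5x stock | dosing = single dose | incubation = dye 90 min, compound 20 min, room temperature | detection = kinetic FluxOR fluorescence, 10 s baseline plus 110 s post-stimulus | evaluation = ratio B score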
KCNK9 inh: human KCNK9 channel inhibition; HEK293 KCNK9, FluxOR thallium flux fluorescence; active compounds read low; Q9NPC2; 310,000 compounds, 1.2% hits; B-score at 10 µM; AID 488922;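 active means ratio B-score over 3 SD below the library mean, with starting fluorescence within 5 SD of its mean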;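 further: negative B-score means less thallium flux so channel inhibition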
KCNK9 inh conf: human KCNK9 inhibitor confirmation; shares compounds with KCNK9 inh; HEK293 KCNK9 cells, FluxOR thallium flux fluorescence; inhibition, % at 10 µM; 4,900 compounds, 43% hits;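 active means thallium signal inhibited by more than 5 SD of the compound-free buffer control wells, on both duplicate plates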;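 further: 0% = assay buffer control wells without compound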
Kir2-1 spec: selectivity of KCNK9 modulators against mouse Kir2.1; shares compounds with KCNK9 inh; Kir2.1 cells, FluxOR thallium flux fluorescence; inhibition, % at 10 µM; 4,900 compounds, 4% hits; AID 492993;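 active means thallium signal drop more than 5 SD beyond the mean of the no-compound control wells, seen in both duplicate plates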;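 further: signal is fluorescence rise after thallium addition divided by baseline fluorescence; plate controls were assay buffer only for no effect and full block by chlorpromazine control for full effect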
HEK293 Tl ctr: non-induced cell nonspecific activity of KCNK9 modulators | shares compounds with KCNK9 inh | non-induced KCNK9-HEK293, FluxOR thallium flux | inhibition, % at 10 µM | 4,900 compounds, 40% hits | AID 492997;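 active means thallium signal drop beyond 5 SD of the untreated control mean, on both duplicate plates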;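 further: plate controls were buffer only IC0 wells for no effect and SID17386958 at its maximal inhibitory level for full effect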
KCNK3 inh conf: human KCNK3 channel inhibition, confirmation assay. CHO-KCNK3 thallium flux, FluxOR fluorescence; 0% buffer, 100% carvedilol maximal block. 2,400 compounds, 99% hits. shares compounds with KCNK3 block. ratio percent of control, % at 10 µM;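 active means ratio percent of control, averaged over triplicates, above buffer control mean plus 5 SD, cut at about 64% in these data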;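 further: ratio is the fluorescence rise from min to max over baseline after thallium stimulus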
KCNK3 uninduced: activity in cells without induced KCNK3 expression; shares compounds with KCNK3 block; AID 651747; 2,400 compounds, 40% hits; non-induced KCNK3 parental cells, FluxOR thallium flux; active compounds read low; thallium flux ratio (lower = more inhibition) at 10 µM;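 active means thallium flux ratio, averaged over three wells, more than 5 SD below the buffer control mean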;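 further: host cells are CHO cells without KCNK3 induction; ratio is peak minus trough fluorescence over baseline then normalized to buffer controls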
Active calls of the source: *; i = inactive; x = not tested or not shown.

SMILES	KCNQ1 inh	hERG rescue	KCNK3 block	KCNQ1 pot	KCNK9 inh	KCNK9 inh conf	Kir2-1 spec	HEK293 Tl ctr	KCNK3 inh conf	KCNK3 uninduced
CCOC(=O)COc1c(OC)cc(Cl)cc1C1Nc2ccccc2C(=O)N1c1cccc(C)c1 (stereo not drawn)	i	-12.4	-9.71*	i	-9.07*	47.5%*	i	37.5%*	111.3*	i
CCn1cc(/C=C(\NC(=O)c2ccccc2F)C(=O)NCCN2CCOCC2)c2ccccc21	i	-11.3	i	i	i	i	i	i	x	x
COc1ccc2c(COC(=O)c3cccc(S(=O)(=O)NCC(C)C)c3)cc(=O)oc2c1	i	-22.0	-10.9*	i	-9.27*	i	i	i	138.3*	0.137*
CN(CC(=O)NC(=O)NCc1ccccc1)CC(=O)Nc1ccc(Cl)c(C(F)(F)F)c1	i	-14.8	i	i	i	x	x	x	x	x
N#CC1=C2SCN(c3ccccc3)CN2C(=O)CC1c1ccccc1Cl (stereo not drawn)	i	-7.0	i	i	i	i	i	i	x	x
Cc1ccc(N2C(=O)c3ccccc3C2Nc2ccc(S(=O)(=O)N3CCCCC3)cc2)nc1 (stereo not drawn)	i	-3.9	-10.5*	i	-11.1*	i	i	30.0%*	120.7*	0.151*
N#CC(C#N)=c1ccc2c(c1)N1C3=C(CCCC3)CC3CCCCC31N=2 (stereo not drawn)	14*	-28.4	-9.75*	i	-15.9*	67.0%*	i	45.0%*	130.3*	0.11*
COc1ccccc1OCCCN1C(=O)C(=O)c2cccc(C)c21	i	-14.7	-9.99*	i	-11.6*	49.0%*	i	i	111.7*	i
CCN(CC)C(=O)CSc1nnc(SC(C)C(=O)NC2CC2)s1 (stereo not drawn)	x	x	i	x	x	x	x	x	x	x
CSc1nsc(SC)c1C(=O)Nc1ccc(C(C)(C)C)cc1	i	-1.5	-12.8*	i	-14*	53.0%*	i	28.5%*	111.7*	i
COC(=O)COc1ccc(/C=N/NC(=O)CN(c2ccccc2OC)S(=O)(=O)c2ccccc2)cc1	i	-21.7	-16.3*	i	-13.5*	i	i	i	116.3*	0.139*
COc1ccc(C(CNC(=O)CN(C)S(=O)(=O)c2ccc(C)cc2)N2CCCC2)cc1 (stereo not drawn)	x	x	i	x	x	x	x	x	x	x
O=C(CNc1ccccc1F)Nc1cccc2ccccc12	i	-2.8	-14.4*	i	-11.5*	49.0%*	i	i	112.3*	0.158*
O=C1CCCCC1Nc1ccc(Br)cc1 (stereo not drawn)	x	x	i	x	x	x	x	x	x	x
CC(C)C(NC(=O)c1ccccc1F)C(=O)NCCc1ccccn1 (stereo not drawn)	i	-10.8	i	i	i	x	x	x	x	x
Nc1nccnc1C(=O)OCC(=O)NC1CCCc2ccccc21 (stereo not drawn)	x	x	i	x	x	x	x	x	x	x
CCOC(=O)c1c(NC(=O)Cn2ccsc2=N)sc(C)c1C	i	-10.6	i	i	i	x	x	x	x	x
Cc1cccc(C)c1NC(=O)c1sccc1SCc1cccc(C(F)(F)F)c1	i	-9.2	-9.35*	i	-13.6*	55.5%*	49.0%*	45.0%*	101.0*	0.159*
Cc1ccc(C)c(OCC(=O)N(C)CC(=O)Nc2ccc(Cl)c(C(F)(F)F)c2)c1	x	x	i	x	x	x	x	x	x	x
O=C(NNC(=O)C1C2C=CC(C2)C1C(=O)O)c1cc(Cl)ccc1O (stereo not drawn)	i	-14.9	i	i	i	x	x	x	x	x
